An excerpt weighted towards active compounds, which were near 2.9% of everything screened.
TRPC6 activator = mouse TRPC6 channel activators, primary screen, cell-based, HEK293, membrane potential dye; B-score at 10 µM; AID 2550, 2010; 310,000 tested, 0.13% active; HEK293-TRPC6 membrane potential dye fluorescence; stronger effect = higher value;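 active = B-score of the integrated fluorescence ratio above library mean plus 3 SD, and starting fluorescence ratio within library mean plus 5 SD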;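 also: higher score means more depolarization so channel activation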
TRPC4 PAM = positive allosteric modulators of TRPC4, primary screen, cell-based, mouse TRPC4beta, HEK293 mu-opioid, Fluo-4 calcium | AID 2227, 2009 | DAMGO EC20, Fluo-4 Ca2+ flux; stronger effect = higher value | 310,000 tested, 0.42% active | B-score at 10 µM;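 active = B-score of calcium response area above 5 SD of library B-scores, with initial fluorescence ratio within 5 SD of library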;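 also: B-score of integrated fluorescence ratio over time as area under calcium response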
Kir21 inh = inhibitors of mouse Kir2.1 inward-rectifier potassium channel; B-score at 10 µM; Inward rectifier potassium channel 2 (Mus musculus), P35561; 310,000 tested, 0.85% active; HEK293-Kir2.1, FluxOR thallium flux fluorescence; stronger effect = lower value;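 active = fluorescence ratio B-score at or below minus 3 SD of library scores, with starting-brightness B-score within 2 SD, cut at about -4.2 in these data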;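 also: channel flux triggered by added potassium and thallium sulfate stimulus; B-score of peak minus minimum fluorescence over baseline after thallium stimulus; more negative B-score means stronger Kir2.1 block with less thallium influx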
Target sequence (P35561 whole entry, looked up): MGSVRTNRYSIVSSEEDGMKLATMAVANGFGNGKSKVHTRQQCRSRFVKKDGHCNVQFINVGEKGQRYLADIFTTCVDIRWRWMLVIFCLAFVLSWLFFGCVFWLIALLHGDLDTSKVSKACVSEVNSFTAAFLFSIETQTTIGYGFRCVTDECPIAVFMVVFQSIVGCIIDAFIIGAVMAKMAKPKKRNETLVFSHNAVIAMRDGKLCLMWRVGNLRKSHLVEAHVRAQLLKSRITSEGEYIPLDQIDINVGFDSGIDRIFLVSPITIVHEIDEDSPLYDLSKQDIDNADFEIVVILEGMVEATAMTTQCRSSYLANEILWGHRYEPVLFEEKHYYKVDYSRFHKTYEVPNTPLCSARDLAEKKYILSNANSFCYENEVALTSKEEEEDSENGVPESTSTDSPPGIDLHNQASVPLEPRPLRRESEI
TRPC4 act = activators of mouse TRPC4 channel, primary screen, Fluo4 calcium, HEK293 TRPC4beta/mu-opioid cells. Short transient receptor potential channel 4 (Mus musculus), Q9QUQ5. Fluo4 calcium fluorescence; stronger effect = higher value. B-score at 10 µM. 310,000 tested, 0.49% active. AID 2237, 2010;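 active = B-score above 5 SD of library B-scores, and initial fluorescence ratio not above library mean plus 5 SD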;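 also: positive B-score marks a calcium rise read as TRPC4 activation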
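System: HEK293 cells stably co-expressing mouse TRPC4beta and mu-opioid receptor; Schedule: Fluo4 dye loading 45 min at room temperature, 110 s recording; Detection: Fluo4 fluorescence, kinetic; Evaluation: B-scored integrated calcium fluorescence ratio; Controls: buffer (low) and maximal DAMGO (high).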
TRPC4 inh = inhibitors of mouse TRPC4 channel, primary screen, Fluo4 calcium, HEK293 TRPC4beta/mu-opioid cells; 300,000 tested, 0.39% active; DAMGO-evoked Fluo4 calcium flux; stronger effect = lower value; AID 2247, 2010; B-score at 10 µM; Short transient receptor potential channel 4 (Mus musculus), Q9QUQ5;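 active = B-score over 3 SD under the library average, no early fluorescence shift, positive overall ratio signal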
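Test system – stable TRPC4beta/mu-opioid receptor HEK293 cells · Probe or stimulus – DAMGO, a submaximal dose followed by a maximal one · Dosing – one concentration per compound · Signal – Fluo4 calcium fluorescence by kinetic imaging, 5 s 1 Hz baseline · Evaluation – per-well B score of integrated baseline-normalized Fluo4 ratio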
TRPC6 inhibitor = mouse TRPC6 channel inhibitors, primary screen, cell-based, HEK293, membrane potential dye; Short transient receptor potential channel 6 (Mus musculus), Q61143; B-score at 10 µM; 310,000 tested, 1.1% active; ACh-evoked depolarization; stronger effect = lower value;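 active = B-score under library mean minus 3 SD, initial fluorescence not abnormally high, positive integrated signal ratio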;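 also: B-score derived from integrated fluorescence ratio over the kinetic read; more negative B-score means stronger inhibition of depolarization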
Starred values were filed as active, the others as inactive; i = inactive.

SMILES	TRPC6 activator	TRPC4 PAM	Kir21 inh	TRPC4 act	TRPC4 inh	TRPC6 inhibitor
CCOCCCNCc1cn(-c2ccc(F)cc2F)nc1-c1ccccc1C	i	i	0.31	77*	i	i
Cn1c(=O)n(Cc2ccccc2Br)c2ccccc21	i	i	1.1	i	i	i
Cc1ccc(C)c(N(C(=O)c2snc(C(N)=O)c2N)C(C(=O)NCC2CCCO2)c2ccc(C)o2)c1 (configuration not stated)	i	i	-0.15	i	-7*	i
CCOC(=O)c1c[nH]c2c3c(ccc2c1=O)CCCC3	i	i	-0.05	i	i	i
CCN(c1ccccc1)S(=O)(=O)c1ccc(Cl)c(NC(=O)CSc2nncn2C)c1	i	i	0.92	i	i	i
CC(C)c1ccc(OCc2ccc(C(=O)N3CCCC3)o2)cc1	i	42*	-0.96	i	i	i
Cc1ccc(CNC(=O)Cn2cccc2)cc1	i	i	-0.2	i	i	i
CCOc1ccc(/C=N/NC(=O)c2ccc(Cn3cc(Br)cn3)o2)cc1	i	i	-0.05	i	i	i
CCOC(=O)C1CCN(Cc2cccc(OCc3ccccc3)c2)CC1	i	i	-7.87*	i	i	i
Cc1ccc(OCC(=O)NNC(=O)Cc2ccc(S(=O)(=O)N3CCOCC3)s2)cc1	i	i	1.03	i	i	i
COc1ccc(CC(=O)Nc2ccccc2N2CCCC2)cc1	i	i	-6.33*	i	i	i
CCOc1ccccc1CN1CCC(n2nccc2NC(=O)CCc2ccccc2)CC1	i	i	-1.51	i	-7*	i
COc1ccc(S(=O)(=O)NC(C)C(=O)NCc2ccco2)cc1OC (configuration not stated)	i	i	0.22	i	i	i
CC1(c2ccccc2)CC(C)(C)N(C(=O)C2CCCO2)c2ccccc21 (configuration not stated)	i	i	-2.85	i	-7*	i
NNC(=O)CNC(=O)C12CC3CC(CC(C3)C1)C2	i	i	0.33	i	i	i
OC(COCc1ccc(Cl)cc1)CN1CCN(CC(O)COCc2ccc(Cl)cc2)CC1 (configuration not stated)	i	i	-4.88*	i	i	i
O=C1c2ccccc2C(=O)C1c1nccc2ccccc12	i	i	-0.63	i	i	i
COc1ccc(/C=N/NC(=O)c2ccc(O)cc2)cc1CN1CCCc2ccccc21	i	i	-0.6	i	i	i
CCOC(=O)c1c(NC(=O)c2ccccc2C)sc2c1CC(C)(C)OC2	i	11*	0.27	i	i	i
Cc1oc2c(c1C(=O)c1ccccc1)C(=O)C(=O)c1ccccc1-2	i	i	-2.8	i	-6*	i
Cc1c(C(=O)OCCOc2ccc(Br)cc2)sc(=S)n1C	i	11*	0.07	i	i	i
Cc1cccn2c(=O)c3cc(C(=O)NCCc4ccccc4)c(=N)n(Cc4ccco4)c3nc12	i	i	1.31	i	i	i
Cc1ccc(C)c(S(=O)(=O)N2CCN(C(=O)CCc3nc4ccccc4c(=O)[nH]3)CC2)c1	i	i	0.34	194*	i	i
Cc1ccc(SCC(=O)Nc2ccccc2N2CCOCC2)cc1	i	i	-12*	i	i	i
COc1ccc(CNc2ncnc3cc(Cl)ccc23)cc1	i	i	0.42	i	i	i
SMILES	TRPC6 activator	TRPC4 PAM	Kir21 inh	TRPC4 act	TRPC4 inh	TRPC6 inhibitor
CCC(C)n1c(=N)c(C#N)cc2c(=O)n3ccccc3nc21 (configuration not stated)	i	i	-0.03	i	i	i
OCC1CCN(Cc2cn(Cc3ccccc3)nc2-c2cc3ccccc3o2)CC1	i	i	-3.33	56*	i	i
Cc1nnc(C)c2c(C)n(C(c3ccccc3)c3ccccc3)c(C)c12	i	i	-4.51*	i	i	i
O=C(c1nc2ccc(Cl)cn2c1CNCC[C@@H]1C[C@@H]2C=C[C@H]1C2)N1CCCCCCC1	i	i	-4.99	64*	i	i
COc1ccc(Nc2cc(C)nc(NCc3ccccc3)n2)cc1	i	i	-13.9*	i	i	i
COC(=O)c1ccccc1NC(=S)NC(=O)C1CCCCC1	i	16*	0.96	i	i	i
NC(N)=N/N=C/c1ccc(OCc2ccccc2)cc1	i	i	-11.5*	i	i	i
Cc1cc(OCCN2CCCCC2)nc2ccccc12	i	17*	1.25	i	i	i
Cc1ccc2oc(C(=O)N(C)Cc3ccc(C)o3)c(C)c2c1	i	i	-1.42	i	-6*	i
Cc1ccc(N2CCN(C(=O)c3ccccc3F)CC2)c(C)c1	i	i	0.06	i	-7*	i
O=C1CCCN1c1ccc(S(=O)(=O)Nc2cccnc2)cc1	i	i	-0.4	i	i	i
COc1cccc(CNc2ncn[nH]2)c1OCc1ccc(F)cc1	i	i	0.41	i	i	i
COc1ccccc1OCC(=O)N1CCCC(Nc2ccc(C)c(C)c2)C1 (configuration not stated)	i	i	-0.38	i	i	i
Cc1ccc(Nc2c(N)c(=O)oc3ccccc23)cc1	i	31*	-0.87	i	i	i
O=C(CCNC(=O)c1ccc(Cl)cc1)Nc1ccccc1N1CCCCC1	i	i	-4.6*	i	-5*	i
Cc1cc(NC2CCCCC2)nc(NCc2ccccc2)n1	i	i	-12.7*	i	i	i
CCCC(=O)NC(c1ccc(N(C)C)cc1)c1ccc2cccnc2c1O (configuration not stated)	i	i	-0.24	i	i	i
CCCC(c1nnnn1CC1CCCO1)N1CCN(c2nc3ccccc3s2)CC1 (configuration not stated)	i	i	0.02	i	i	i
